The subject of test [1] is MDA-MB-231. In words: Antiproliferative activity against human MDA-MB-231 cells after 24 hrs by MTS assay. The format is functional, cell-based. Conditions: MDA-MB-231, 24 h. An outline of the steps:
(§1)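 Cells were seeded at 2 × 10⁴ per well. After 24 h the monolayers were washed and overlaid with medium containing compound, from a 0.5 mg/ml DMSO stock diluted 1:10 to 1:10 000. Untreated medium served as control. After 24 h, MTS was added for 2 h at 37 °C in 5% CO2, and A490 was read. Viability was expressed as % of control, averaged over three independent assays, and IC50/EC50 were taken from the plotted curves.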

Test [2] has as its system HT-29. In words: Antiproliferative activity against human HT-29 cells after 24 hrs by MTS assay. The format is functional, cell-based. Particulars: HT-29, 24 h. An outline of the steps: as §1
In general terms: Formazan colour is commonly taken as a measure of viable cells.

Test [3] in a line: Antiproliferative activity against at human Splenocytes after 24 hrs by MTS assay. Format: cell-based. Particulars: Splenocyte. An outline of the steps:
as §1

Test [4] has as its system MDA-MB-231. In words: Cytotoxicity against human MDA-MB-231 cells after 24 hrs by MTS assay. The format is functional, cell-based. Conditions: MDA-MB-231, 24 h. An outline of the steps: as §1
Test [5] concerns HT-29. In words: Cytotoxicity against human HT-29 cells after 24 hrs by MTS assay. Conditions: HT-29, 24 h. The format is functional, cell-based. An outline of the steps:
as §1

The nature of test [6]: Cytotoxicity against human Splenocytes after 24 hrs by MTS assay. Conditions: Splenocyte. The format is cell-based. An outline of the steps: as §1

pEC50, pIC50: −log10 of the molar value.

Take `N=c1n(CC(=O)N/N=C/c2cccc(F)c2)c2ccccc2n1CC(=O)N/N=C/c1cccc(F)c1`: the pEC50 – broadly, −log10 of the EC50, conventionally taken in molar units – was 11.70 with MDA-MB-231 [1], 8.45 in the test on HT-29 [2] and 7.96 in test [3].

As to `CCOC(=O)C(C)N1C2=NC(=O)C(C)N2c2ccccc21` (stereo not drawn), the pEC50 in the test on MDA-MB-231 [1] was 8.69; with HT-29 [2], 8.25; in test [3] it was 9.27.

On to `N=c1n(CC(=O)N/N=C/c2ccc(F)cc2)c2ccccc2n1CC(=O)N/N=C/c1ccc(F)cc1`, for which the pEC50 in the test with HT-29 [2] is 8.37; in test [3], 7.77.

For `CCOC(=O)Cn1c(=N)n(CC(=O)OCC)c2ccccc21`, the pIC50 (in general, −log10 of the IC50, conventionally taken in molar units) with MDA-MB-231 [4] is 8.94. Also, the values for the pEC50 (in the test with HT-29 [2]; in test [3]) were 8.63 and 7.84, respectively.

As for `N=c1n(CCCc2ccccc2)c2ccccc2n1CCCc1ccccc1`, in the test on HT-29 [5], the pIC50 was 8.03. The pEC50 with MDA-MB-231 [1] is 8.86; in test [3], 7.85.

For the molecule `N=c1n(CC(=O)NCc2ccccc2)c2ccccc2n1CC(=O)NCc1ccccc1`, in the test with MDA-MB-231 [4], the pIC50 was 8.78. The negative-log EC50 (pEC50) in the test with HT-29 [2] is 9.69; in test [3] it was 8.11.

In the case of `CN1CCN(C(=O)Cn2c(=N)n(CC(=O)N3CCN(C)CC3)c3ccccc32)CC1`, the pIC50 is 10.89 in the test on HT-29 [5] and 8.86 in test [6]. In addition, in the test on MDA-MB-231 [1], the pEC50 was 8.80.

As to `N=c1n(CC(=O)NCCCN)c2ccccc2n1CC(=O)NCCCN`, the pIC50 with HT-29 [5] was 9.25; in the test on MDA-MB-231 [4], 9.91. For the same molecule, the pEC50 in test [3] is 10.30.

The record behind these values is ChEMBL document CHEMBL1806374, “Synthesis, characterization and cytotoxicity of some novel 1,3-disubstituted-2,3-dihydro-2-iminobenzimidazoles” (Eur J Med Chem, 2011).
